Compound activity as filed in PubChem BioAssay.
This is a sample that favours compounds with a hit; in the whole collection about 2.5% have one here.
MC4R antag cAMP: human MC4R antagonism in cAMP assay; MC4R-expressing cells, MTII-stimulated cAMP, LANCE TR-FRET; inhibition, % at 6.5 µM; 0.48% of 360,000 active; AID 540295;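 active = inhibition above its plate's cutoff, the mean of tested wells on that plate plus 3 SD, cut at about 29% in these data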;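 note: 0% = Melanotan II alone and 100% = Melanotan II plus saturating MCL0020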
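Test system: U2OS cells stably expressing human melanocortin 4 receptor (MC4R); also added: Melanotan II challenge; compound: 6.5 µM single dose; timing: 30-min compound preincubation, 1-h Melanotan II challenge, 1-h detection, room temperature; signal: Eu-cAMP/anti-cAMP TR-FRET, emission 671 nm; repeats: one well per compound, no replicates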
PG9 binder: PG9 antibody binding by small molecule; AID 624416; 0.43% of 360,000 active; TR-FRET gp120-PG9 antibody binding; inhibition, % at 6.7 µM; in the data active = inhibition above about 8.5%
NR1D1 modulator: modulates human Rev-erb alpha binding to DNA; P20393; activity, % at 10 µM; 0.79% of 370,000 active; Rev-erbα–FITC-DNA binding, fluorescence polarization, 90 min; AID 1259318;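 active = activity above about 14%, limit read from the data; passing the limit was not always enough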;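 note: 0% = DMSO wells with 35 nM protein and 100% = DMSO wells with 750 nM protein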
NTR1 agonist: agonists of human neurotensin receptor NTR1 | NTR1-U2OS beta-arrestin-GFP spot imaging, agonist mode | activation, % at 20 µM | 0.17% of 330,000 active | P30989 | AID 493036;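 active = activation at or above 40% of the spot to cytoplasm intensity ratio, with at least 20 cells analyzed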;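 note: 0% = DMSO without peptide and 100% = 100 nM NTR1 peptide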
MC4R barr agon: agonists of human melanocortin 4 receptor (MC4R) beta-arrestin. P32245. U2OS MC4R beta-arrestin complementation, luminescence; percent of melanotan II response, DMSO zero. activation, % at 8.9 µM. 0.98% of 360,000 active. AID 540308;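 active = activation above a per-plate cutoff, the mean activation of sample wells on that plate plus 3 SD, cut at about 8% in these data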
MC4R barr conf: human MC4R beta-arrestin agonism confirmation; shares compounds with MC4R barr agon; U2OS MC4R beta-arrestin recruitment, luminescence; scaled DMSO 0%, Melanotan II 100%; activation, % at 8.9 µM; 31% of 2,400 active; AID 602192;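 active = mean activation across replicates above the hit cutoff set in the earlier primary screen, cut at about 8% in these data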
MOR DOR agonist: OPRM1-OPRD1 heterodimer agonism counter-screen. shares compounds with MC4R barr agon. U2OS PathHunter beta-arrestin, beta-gal luminescence; percent of deltorphin B response, DMSO zero. activation, % at 9.2 µM. 5.8% of 2,400 active;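 active = mean activation across replicates exceeds the hit threshold derived in the earlier primary screen, cut at about 18% in these data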;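 note: 100% = deltorphin B at 0.9 µM final and 0% = DMSO alone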
Target sequence (P35372 whole entry, looked up): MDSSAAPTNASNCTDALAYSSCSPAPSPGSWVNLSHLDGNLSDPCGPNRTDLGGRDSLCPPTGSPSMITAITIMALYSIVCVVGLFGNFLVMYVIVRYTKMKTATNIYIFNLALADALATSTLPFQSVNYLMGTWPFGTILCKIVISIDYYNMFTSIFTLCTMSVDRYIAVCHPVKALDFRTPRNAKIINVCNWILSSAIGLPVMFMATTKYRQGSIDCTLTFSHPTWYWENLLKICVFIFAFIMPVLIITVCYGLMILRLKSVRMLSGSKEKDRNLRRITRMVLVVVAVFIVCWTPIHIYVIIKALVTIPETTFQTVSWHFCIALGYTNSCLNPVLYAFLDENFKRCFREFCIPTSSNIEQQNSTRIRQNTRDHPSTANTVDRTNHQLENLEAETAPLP
Target sequence (P41143 whole entry, looked up): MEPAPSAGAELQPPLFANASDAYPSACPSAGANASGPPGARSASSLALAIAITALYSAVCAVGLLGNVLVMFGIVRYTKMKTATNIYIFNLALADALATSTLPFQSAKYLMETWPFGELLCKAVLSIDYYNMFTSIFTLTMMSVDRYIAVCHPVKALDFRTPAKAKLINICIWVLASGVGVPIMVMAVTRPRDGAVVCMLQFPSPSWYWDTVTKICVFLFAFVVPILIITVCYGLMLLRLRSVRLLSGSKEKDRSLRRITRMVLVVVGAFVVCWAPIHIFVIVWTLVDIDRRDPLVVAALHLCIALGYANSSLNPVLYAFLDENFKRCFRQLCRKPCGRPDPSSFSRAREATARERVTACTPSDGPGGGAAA
Active calls of the source: *.

For CCOC(=O)c1c(-c2ccc(C)o2)csc1NC(=O)COC(=O)c1ccc(NC(N)=O)cc1 the results were MC4R antag cAMP 26, PG9 binder 8, NR1D1 modulator 4, NTR1 agonist 24, MC4R barr agon 24*, MC4R barr conf 6 and MOR DOR agonist 3.
Nc1c(-c2cccs2)cnn1-c1nc(-c2ccc(Cl)cc2Cl)cs1 was read as MC4R antag cAMP -1, PG9 binder 1, NR1D1 modulator 2, NTR1 agonist 0, MC4R barr agon 19*, MC4R barr conf 21* and MOR DOR agonist 3.
Screening O=C(COC(=O)/C=C/c1cccc(C(F)(F)F)c1)NC(=O)NCc1ccco1 returned MC4R antag cAMP -5, PG9 binder -1, NR1D1 modulator 3, NTR1 agonist 0, MC4R barr agon 15*, MC4R barr conf 3 and MOR DOR agonist 7.
COc1cc(/C=C(\C#N)c2nc3ccccc3s2)ccc1OCC(=O)Nc1ccccc1 was read as MC4R antag cAMP 3, MC4R barr agon 49*, MC4R barr conf 30* and MOR DOR agonist 10.
Screening Cc1ccc(S(=O)(=O)N2CCN(S(=O)(=O)N3CCC(C)CC3)CC2)cc1C returned MC4R antag cAMP -2, PG9 binder 0, NR1D1 modulator 3, NTR1 agonist -1, MC4R barr agon 10*, MC4R barr conf 4 and MOR DOR agonist 3.
For Cc1ccc(/C=C/C(=O)Nc2sc3c(c2C#N)CCCC3)o1 the results were MC4R antag cAMP -4, PG9 binder 0, NR1D1 modulator 2, NTR1 agonist -1, MC4R barr agon 28*, MC4R barr conf -2 and MOR DOR agonist 3.
Screening CC1CCN(CC(=O)Nc2ccccc2-c2ccccc2)CC1 returned MC4R antag cAMP 0, PG9 binder -1, NR1D1 modulator 4, NTR1 agonist 6 and MC4R barr agon 0.
For Cn1cc(Cl)c(-c2n[nH]c(=S)n2-c2ccc(F)cc2)n1 the results were MC4R antag cAMP 15, PG9 binder 0, NR1D1 modulator -5, NTR1 agonist 0 and MC4R barr agon -1.
`O=C(c1ccoc1)N1CCN(c2cc(-c3cccnc3)nc3cc(-c4cccc(Cl)c4)nn23)CC1` gave MC4R antag cAMP 20, PG9 binder -1, NR1D1 modulator -3, MC4R barr agon 11*, MC4R barr conf 0 and MOR DOR agonist 3.
C[C@@H]1CN([C@H](C)CO)C(=O)c2cc(NS(=O)(=O)c3ccccc3)ccc2O[C@@H](C)CCCCO[C@@H]1CN(C)Cc1ccc(Cl)c(Cl)c1 was read as PG9 binder -1 and NR1D1 modulator -5.
Cn1c(=O)oc2cc(S(=O)(=O)N3CCN(c4cccc(Cl)c4)CC3)ccc21 was read as MC4R antag cAMP -2, PG9 binder -1, NR1D1 modulator 2, NTR1 agonist -1, MC4R barr agon 11*, MC4R barr conf 0 and MOR DOR agonist 4.
For COc1ccc(NC(=O)CN(C)S(=O)(=O)c2ccc(Cl)cc2)cc1Cl the results were MC4R antag cAMP 6, PG9 binder 0, NR1D1 modulator 3, NTR1 agonist 4 and MC4R barr agon 2.
`Cc1cc(C(=O)OCC(=O)Nc2cc(S(=O)(=O)N3CCOCC3)ccc2Cl)c(C)o1` gave MC4R antag cAMP 4, PG9 binder -1, NR1D1 modulator 6, NTR1 agonist 5 and MC4R barr agon 2.
CCOC(=O)c1c(C)nc2c3ccccc3ccn12 was read as MC4R antag cAMP -2, PG9 binder 3, NR1D1 modulator 0, NTR1 agonist 4 and MC4R barr agon -2.
CCCCN1CC(COCc2ccccc2)Oc2cccc(Oc3ccc(F)cc3OC)c2S1(=O)=O (stereo unspecified) was read as PG9 binder 0 and NR1D1 modulator 1.
`COc1ccccc1CCn1cnc(-c2ccc(Br)cc2)c1CC(C)C` gave PG9 binder -1 and NR1D1 modulator 11.
O=C(NN=Cc1ccccc1O)C(=O)Nc1ccc(F)cc1 was read as PG9 binder 2 and NR1D1 modulator 5.
For CC(C)n1c(N2CCN(C(=O)NCc3ccccc3)CC2)nc2ccccc21 the results were MC4R antag cAMP 3, PG9 binder 1, NR1D1 modulator 8, NTR1 agonist -1 and MC4R barr agon -2.
COc1cccc(-c2cnc3c(NC(C)=O)cc(-c4ccc(S(C)(=O)=O)cc4)cn23)c1 was read as MC4R antag cAMP 11, PG9 binder 1, NR1D1 modulator 6, MC4R barr agon 11*, MC4R barr conf 14* and MOR DOR agonist 2.
For Cc1ccc(-c2cc(-c3nnc(SCC(=O)Nc4nccs4)n3N)[nH]n2)cc1 the results were NR1D1 modulator 3.
`Clc1ccc([C@H]2OC[C@@]3(CNCCc4c[nH]c5ccccc45)CS[C@H](c4ccc(Cl)cc4)N23)cc1` gave NR1D1 modulator -1.
`Cc1cccc(C)c1NC(=O)CSc1nc(COc2ccccc2)nc2ccccc12` gave MC4R antag cAMP 11, PG9 binder 1, NR1D1 modulator 7, NTR1 agonist 7 and MC4R barr agon 7.
`O=C(Nc1ccccc1Br)c1c(F)cccc1Cl` gave MC4R antag cAMP 2, PG9 binder -2, NR1D1 modulator 1, NTR1 agonist -1 and MC4R barr agon -1.
For COC(=O)c1c(NC(=O)CN2CCN(Cc3ccc4c(c3)OCO4)CC2)sc(C)c1C the results were MC4R antag cAMP 13, PG9 binder 0, NR1D1 modulator 1, NTR1 agonist 13, MC4R barr agon 9.6*, MC4R barr conf 8 and MOR DOR agonist 13.
For CCOC(=O)[C@@]12CCC3=C1N(CCC3)C(=O)[C@H](CC(=O)NCc1ccc(OC)c(OC)c1)C2 the results were NR1D1 modulator 1.
For O=[N+]([O-])c1ccc2[nH]c(O)c(N=Nc3ccc(F)cc3)c2c1 the results were MC4R antag cAMP 12, PG9 binder 1, NR1D1 modulator 0, NTR1 agonist 4 and MC4R barr agon 0.
Screening COc1cc(-n2c(C)nc3cc(C(=O)N4CCN(C(C)=O)CC4)ccc32)cc(OC)c1OC returned NR1D1 modulator 6.
For O=C(Nc1ccccc1)c1ccc(OC(=O)c2ccccc2)cc1 the results were MC4R antag cAMP -2, PG9 binder -1, NR1D1 modulator 7, NTR1 agonist 0, MC4R barr agon 9.8*, MC4R barr conf 5 and MOR DOR agonist 2.
`O=C(CSc1ncnc2c1oc1ccccc12)Nc1cccc(C(F)(F)F)c1` gave MC4R antag cAMP -3, PG9 binder -9, NR1D1 modulator 2, NTR1 agonist 1 and MC4R barr agon 6.
